Screening data as filed in PubChem.
WT yeast gro inh: growth inhibition of WT yeast, mitochondrial fusion screen; actives 2.1% (n = 190,000); inhibition, % at 10 µM; mitochondrial fusion phenotypic screen, WT strain; AID 1362; in the data active = inhibition above about 58%; tested in S. cerevisiae
L major viab: Leishmania major promastigote growth inhibition; Leishmania major promastigotes, resazurin fluorescence viability; actives 9% (n = 200,000); inhibition, % at 10 µM; in the data active = inhibition above about 50%;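 also: promastigotes grown with compound for 44 hours at 28 °C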
PMI act hi M6P: PMI (human) activation, high substrate; coupled PMI enzyme assay, resazurin fluorescence, 20 min; hits give high values; 1 = untreated enzyme, 0 = substrate-free blank; activation factor at 20 µM; actives 0.34% (n = 190,000); AID 1216;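 active = activation factor of 2 or more at 20 µM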
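test system = human PMI in coupled enzyme assay | medium = HEPES-buffered pH 7.4 with magnesium and detergent | also added = 1.0 mM mannose-6-phosphate substrate with 0.22 mM NADP+ | compound = 20 µM single dose | times = 20 min incubation at room temperature | measured by = resorufin fluorescence (Ex 544/Em 590 nm) from resazurin via diaphorase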
Rad51 HR inh: Rad51 (human) homologous recombination inhibition; inhibition, % at 10 µM; hRad51 DNA strand exchange, fluorescence dequenching; actives 0.085% (n = 200,000); Q06609;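 active = inhibition above 40% at the single screening dose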;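 also: 0% = DMSO control wells and 100% = blanks with heterologous ssDNA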
Target sequence (Q06609 whole entry, looked up): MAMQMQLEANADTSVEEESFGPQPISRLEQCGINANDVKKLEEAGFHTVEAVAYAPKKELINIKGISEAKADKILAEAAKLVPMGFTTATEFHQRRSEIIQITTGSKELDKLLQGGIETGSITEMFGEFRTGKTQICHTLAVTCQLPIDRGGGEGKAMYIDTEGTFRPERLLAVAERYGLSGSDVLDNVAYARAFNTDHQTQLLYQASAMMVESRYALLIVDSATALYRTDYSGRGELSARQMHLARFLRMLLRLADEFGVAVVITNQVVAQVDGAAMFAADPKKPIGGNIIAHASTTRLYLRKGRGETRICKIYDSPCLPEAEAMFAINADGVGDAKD
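material = hRad51 filaments on single-stranded DNA | timing = filaments 15 min 37 °C, then compound 30 min | signal = FRET fluorescence dequenching, excitation 485 nm, emission 520 nm | benchmarks = control wells and blank wells on each plate | evaluation = percent inhibition relative to plate controls and blanks | compound = 10 µM final, single point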
Calpain2 inh: calpain II (pig) inhibition; actives 0.37% (n = 220,000); purified calpain II, fluorogenic peptide substrate, 30 min; inhibition, % at 16 µM;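 active = inhibition above about 50%, limit read from the data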
PMI activator: increases human mannose-6-phosphate isomerase activity; P34949; activation factor at 20 µM; purified human PMI, coupled resazurin fluorescence, 20 min; hits give high values; 1 = vehicle control, 0 substrate-free wells; actives 0.005% (n = 190,000); AID 1214;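 active = activation factor of 2 or more at 20 µM, relative to plate controls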
Active calls of the source: *; . = no result given. An excerpt weighted towards active compounds, which were near 9.8% of everything screened.

SMILES | WT yeast gro inh | L major viab | PMI act hi M6P | Rad51 HR inh | Calpain2 inh | PMI activator
O=C(Cc1ccccc1)NNc1c2ccccc2nc2ccccc12 | 59* | 31 | 1 | 13 | 11 | 0.9
O=C(CN1C(=O)COc2ccccc21)N(Cc1cccnc1)Cc1ccccc1F | -1 | 96* | 1 | 1 | -23 | 0.9
CCCCc1ccc(NC(=S)N2CCN(c3ncccn3)CC2)cc1 | 1 | -4 | 1 | 1 | -9 | 1
COc1cc(N2C(=O)c3ccccc3C2=O)c(Cl)cc1C(=O)OCC(=O)N(C)C | -4 | -3 | 1 | . | -9 | 1
CC(C)(C)N1CC(OC(N)=O)C1 | . | . | . | 3 | 12 | .
CN(C)c1ccc(/C=N/NC(=O)c2ccccc2)cc1 | 7 | -1 | 1 | 7 | 28 | 1
COc1ccc(C(=O)C2CCCN(Cc3c(C)[nH]c4ccccc34)C2)c(OC)c1 (stereo not drawn) | -2 | 97* | 0.7 | 6 | -32 | 0.7
O=C(O)CN(c1ccccc1[N+](=O)[O-])S(=O)(=O)c1ccccc1 | -8 | 5 | 1.1 | 0 | -13 | 1
COc1ccccc1-c1nnn(C/C(N)=N/O)n1 | -4 | 72* | 1.1 | 4 | 7 | 1
O=C(Nc1ccc2c(c1)OCCO2)C1CCN(c2cnccn2)CC1 | -19 | -1 | 1 | -5 | -46 | 1
CCCNCC1C(Oc2ccc(Cl)cc2Cl)C(=O)N1c1cccc(C)c1C (stereo not drawn) | 66 | 72* | 1 | 7 | 39 | 1.1
CCOc1ccc(CNc2ccc(N3CCCC3)cc2)cc1 | 0 | 100* | 0.2 | -1 | -27 | 0.1
O=C(NC1CCCCC1)N(Cc1cc2cc3c(cc2[nH]c1=O)OCCO3)C1CCCCC1 | 10 | 69* | 1 | . | -261 | 1
COc1ccc(NS(=O)(=O)c2ccc(C)c(NC(=O)NC3CCCCC3)c2)cc1 | 2 | 99* | 0.9 | -5 | -21 | 0.8
CCCCOc1ccc(C2C3CN(C(=O)OCC)CC=C3C(C#N)=C(N)C2(C#N)C#N)cc1OC (stereo not drawn) | 62* | 47 | 1.2 | -8 | -439 | 1
COc1ccc(-c2cc(C(F)F)n3ncc(C(=O)N4CCCCC4)c3n2)cc1 | 1 | 100* | 1 | -8 | -234 | 1
O=C(OCC(=O)N1N=C(c2ccc(Cl)cc2)CC1c1ccco1)c1ccco1 (stereo not drawn) | 31 | -2 | 0.8 | 7 | 3 | 0.9
CC(=O)c1c(C)nn(CC(O)COc2ccc3ccccc3c2)c1C (stereo not drawn) | -24 | -4 | 1 | -9 | -42 | 1
COc1ccc2cc(C(=O)C3CCCN(Cc4cnc(C)s4)C3)ccc2c1 (stereo not drawn) | 24 | 79* | 0.8 | 13 | -305 | 0.8
CC(=O)/C(C#N)=C1\NC(=O)C(Cc2cc(Cl)ccc2Cl)S1 (stereo not drawn) | . | . | . | -11 | 42 | .
OC(c1ccccc1)C1CN(Cc2ccccc2)CCC1(O)c1ccccc1 (stereo not drawn) | 15 | 85* | 1.1 | -1 | 36 | 1
CCOC(=O)c1cnc(SC2CC(=O)N(c3ccccc3)C2=O)nc1N (stereo not drawn) | -11 | 0 | 1 | -8 | -6 | 0.9
O=C(CSc1nnc(C2CC2)n1-c1ccccc1)Nc1ccc(N2CCOCC2)cc1 | -4 | -2 | 1 | -4 | 6 | 1
CC(=O)Nc1ccc(C(=O)Nc2nc(-c3ccccn3)cs2)cc1 | 7 | 64* | 0.9 | -11 | -2 | 1.3
Cc1nnc(C)c2c(C)n(-c3ccccc3N)c(C)c12 | -2 | 0 | 0.4 | -12 | 1 | 0.8
Cc1ccccc1/C=C/c1cc[n+](C)cc1 | -4 | -1 | 1 | 4 | -13 | 0.7
Cc1nn(-c2ccc(F)cc2)c2sc(C(=O)N3CCCCCC3)cc12 | 21 | -1 | 0.9 | -2 | 50* | 0.8
Cc1ccccc1COC(=O)c1nn(-c2ccccc2)nc1N | 62* | 12 | 0.9 | -9 | -370 | 0.9
